Screens as filed in PubChem BioAssay.
Only some compounds are listed: those with a hit (about 3.7% of all), similar ones and a draw of the others.
KCNQ1 act: potentiators or activators of KCNQ1 channel, primary screen, cell-based, thallium flux, high-throughput | Potassium voltage-gated channel subfamily KQT member 1 (Homo sapiens), P51787 | CHO-K1 KCNQ1, thallium flux FluxOR fluorescence; stronger effect = higher value | B-score at 10 µM | 310,000 compounds, 0.35% hits;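 active means fluorescence ratio B-score, a plate-corrected score, at least three library SD, with initial intensity B-score within 5 SD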
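System: CHO-K1 cells stably expressing KCNQ1 / Medium: assay buffer for compound exposure, DMSO matched across wells / Reagent: thallium- and potassium-containing depolarizing buffer / Compound: one concentration, matched DMSO / Incubation: 20 min compound pretreatment at room temperature / Measured by: kinetic FluxOR fluorescence, 10 s baseline plus 110 s post-stimulus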
KCNQ1 block: inhibitors of human KCNQ1 channel, primary screen, cell-based, thallium flux, high-throughput; 310,000 compounds, 1.3% hits; Potassium voltage-gated channel subfamily KQT member 1 (Homo sapiens), P51787; CHO-K1 KCNQ1, FluxOR thallium flux fluorescence; stronger effect = higher value; AID 2642, 2010; B-score at 10 µM;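 active means compounds whose thallium flux B-score, printed positive for inhibition, exceeds three library SD while starting fluorescence stays within three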;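 further: channel opened by potassium depolarization with thallium stimulus after 20 min compound exposure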
KCNK3 block: human KCNK3 channel inhibitors, primary screen, CHO cells, FluxOR thallium flux, B-score. 340,000 compounds, 0.84% hits. FluxOR fluorescence; stronger effect = lower value. AID 602410, 2012. Potassium channel subfamily K member 3 (Homo sapiens), O14649. B-score at 10 µM;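 active means B-score under library mean minus 4 SD, starting fluorescence ratio at most library mean plus 5 SD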;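 further: more negative B-score means stronger inhibition of thallium flux through KCNK3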
Kir21 block: inhibitors of mouse Kir2.1 inward-rectifier potassium channel | 310,000 compounds, 0.85% hits | AID 1672, 2009 | HEK293-Kir2.1, FluxOR thallium flux fluorescence; stronger effect = lower value | B-score at 10 µM;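 active means fluorescence ratio B-score at or below minus 3 SD of library scores, with starting-brightness B-score within 2 SD, cut at about -4.2 in these data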;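 further: channel flux triggered by added potassium and thallium sulfate stimulus; B-score of peak minus minimum fluorescence over baseline after thallium stimulus; more negative B-score means stronger Kir2.1 block with less thallium influx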
hERG rescue: hERG rescue from dofetilide block, primary screen, cell-based, CHO-hERG, FluxOR thallium flux, dofetilide IC70; Voltage-gated inwardly rectifying potassium channel KCNH2 (Homo sapiens), Q12809; dofetilide IC70 present; activation (rescue from dofetilide block), less the hit threshold, % at 10 µM; 310,000 compounds, 0.51% hits; AID 1511, 2009;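 active means activation above the mean of controls blocked by dofetilide plus 5 SD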;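 further: thallium influx through hERG after potassium depolarization seen as dye fluorescence rise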
KCNK9 inh: KCNK9 potassium channel inhibitors, primary screen, HEK293 cells, thallium flux. FluxOR thallium flux fluorescence; stronger effect = lower value. 310,000 compounds, 1.2% hits. B-score at 10 µM;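 active means ratio B-score over 3 SD below the library mean, with starting fluorescence within 5 SD of its mean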;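 further: negative B-score means less thallium flux so channel inhibition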
The depositor's hits bear a star; i = inactive; x = not tested or not shown.

SMILES | KCNQ1 act | KCNQ1 block | KCNK3 block | Kir21 block | hERG rescue | KCNK9 inh
Cc1ccc2nc3c(c(Nc4ccc5c(c4)OCCO5)c2c1)CCC3 | i | i | i | -5.6* | -24 | i
O=C1N(Cc2ccc(F)cc2)CCN1c1ccc(F)cc1 | 19* | i | i | -0.45 | -14 | i
COc1ccc(S(=O)(=O)N2CCCC(C(=O)NCC3CCCO3)C2)cc1OC (stereo unspecified) | i | i | i | -0.42 | -7 | i
CC(C)CNC(=S)N(CCCO)Cc1cc2cc3c(cc2[nH]c1=O)OCO3 | i | i | i | 1.6 | -6 | i
O=C(Nc1cccc(S(=O)(=O)N2CCCCC2)c1)c1cc2ccccc2o1 | x | x | -11* | x | x | x
FC(F)c1nnc2c(Cl)cc(C(F)(F)F)cn12 | i | i | i | -1.1 | 6.4* | i
CC(NC(=O)c1cccs1)C(S)c1ccccc1 (stereo unspecified) | i | i | i | -0.77 | -6 | -6.6*
CN(C)S(=O)(=O)c1ccc(Cl)c(NC(=O)COC(=O)CNS(=O)(=O)c2c(F)cccc2F)c1 | x | x | i | x | x | x
COc1cccc(C(=O)Nc2ccc(-c3nnc(-c4ccco4)o3)cc2)c1 | i | i | i | -0.24 | -6 | i
COc1ccc2c3c(ccc2c1)C(=O)/C(=C/O)CC3 | x | x | i | x | x | x
COc1cc(-c2cc(C(=O)Nc3cccc(C(C)=O)c3)c3ccccc3n2)cc(OC)c1OC | i | i | -11* | -0.49 | -15 | i
Cc1cccc(S(=O)(=O)NC2CCCCCCC2)c1 | i | i | i | -1.1 | -12 | i
Cc1ccc(NC(=Nc2ccc(Br)cc2)N2CCOCC2)cc1C | i | 6* | i | -3.8 | -10 | i
OC(CNC1CCCc2ccccc21)COc1ccc2ccccc2c1 (stereo unspecified) | i | i | i | -10* | -15 | i
CCCN(CCC)S(=O)(=O)c1ccc(C(=O)NCc2ccco2)cc1 | i | i | i | 0.85 | -3 | i
COCCN(C(=O)COC(=O)CCCc1c[nH]c2ccccc12)c1c(N)n(Cc2ccccc2)c(=O)[nH]c1=O | x | x | i | x | x | x
CN1C(=O)/C(=C\c2ccc(N(C)C)cc2)OC1=S | i | 11* | i | -0.96 | -17 | i
Cc1oc2c(cc(NS(=O)(=O)c3ccc(C(C)C)cc3)c3ccccc32)c1C(=O)O | i | 9* | i | -1.5 | -10 | i
N#CC1=C(SCC(=O)NC2CC2)NC(=O)C(C#N)C12CCCCC2 (stereo unspecified) | i | i | i | -1.3 | -12 | i
C=C(C)CNC(=S)NN=C1c2ccccc2-c2ccccc21 | i | i | i | -0.75 | 22* | i
N#C/C(=C\c1ccc(O)c([N+](=O)[O-])c1)c1nc2ccccc2s1 | i | 6* | i | 0.72 | -9 | i
COc1ccc(NC(=O)CSCC(=O)N(C)CC(=O)Nc2ccc(Cl)c(C(F)(F)F)c2)cc1 | i | i | i | -1.2 | -14 | i
COCCn1c(SCC(=O)Nc2nc(C)c(Cl)cc2Cl)nc2ccccc21 | i | i | i | -6.3* | -3 | i
O=C(c1cccs1)N1N=C(c2ccccc2)CC1c1ccccc1 (stereo unspecified) | i | i | i | 0.41 | -5 | -7.2*
O=C1CCCc2c1oc1c2CCCC1 | x | x | i | x | x | x
SMILES | KCNQ1 act | KCNQ1 block | KCNK3 block | Kir21 block | hERG rescue | KCNK9 inh
CC(=O)Nc1ccc(NC(=O)C(C)OC(=O)C2CCN(S(=O)(=O)c3ccc4c(c3)OCCO4)CC2)cc1 (stereo unspecified) | i | i | i | 0.86 | -15 | i
COC(=O)C1=C(C(=O)OC)[C@@H]2N(Cc3ccccc3)c3ccccc3[C@@]23C[C@@H](C(=O)OC)N(C(=O)c2cccs2)C3=N1 | i | i | i | 0.48 | -2 | -7.9*
COc1ccc(/C=C/C2=Nc3ccccc3NC(C)(C)C2)cc1OC | i | i | i | -0.4 | -9 | i
C[C@H](CO)N1C[C@H](C)[C@@H](CN(C)C(=O)Nc2ccc(C(F)(F)F)cc2)Oc2c(NC(=O)Cc3ccccc3)cccc2C1=O | x | x | i | x | x | x
Cc1c(C)n(Cc2ccc(F)cc2)c2ccc(C(=O)NCCN3CCOCC3)cc12 | i | i | i | -0.07 | -11 | i
O=C(CSc1nccn1-c1ccccc1)NO | i | i | i | 0.02 | -13 | i
CCOc1ccc(N=Nc2ccc(O)c3ncccc23)cc1 | i | i | i | 1.7 | 11* | i
CNC(=O)c1sc(N2N=C3/C(=C/c4ccccc4)CCCC3C2c2ccccc2)nc1C (stereo unspecified) | i | i | i | -0.72 | -9 | -8.7*
CCOC(=O)C1=C(c2ccccc2)NC(=O)NC1c1ccc(O)c(Cl)c1 (stereo unspecified) | i | i | i | -7.8* | 13* | i
O=[N+]([O-])c1ccccc1Nc1c2ccccc2nc2ccccc12 | i | i | i | 0.62 | -22 | i
CCCC(NC(=O)Cc1c(C)c2c(cc(C)c3c(C)coc32)oc1=O)C(=O)O (stereo unspecified) | i | i | i | 0.95 | -4 | i
N#C/C(=C\c1ccc(N2CCOCC2)o1)C(=O)NCC1CCCO1 (stereo unspecified) | i | 9* | i | -4.4 | -17 | i
COCCNC(=O)C(c1cccc(OC)c1)N(Cc1cccs1)C(=O)Cn1nnc2ccccc21 (stereo unspecified) | i | i | i | -0.29 | -8 | i
CC[n+]1c(/C=C/Nc2ccccc2)oc2ccccc21 | i | i | i | -1.8 | -9 | i
O=C(NNc1nc2c(F)cc(F)cc2s1)c1ccccc1 | 61* | i | i | 0.28 | -7 | i
CCOC(=O)N1CCN(CC(=O)Nc2cc3c(cc2C(C)=O)OCO3)CC1 | i | i | i | -0.5 | -4 | i
CCOC(=O)C(CSCC(=O)c1ccc(Cl)cc1)NC(=O)OC(C)(C)C (stereo unspecified) | i | i | i | -5.7* | -8 | i
COc1cccc(N2CCN(C(=O)c3oc4ccccc4c3NC(=O)CCc3cc(OC)no3)CC2)c1 | i | i | i | 0.61 | -5 | i
Oc1c(N=NC(=S)Nc2ccccc2F)c2ccccc2n1Cc1ccccc1F | 23* | i | i | -0.1 | 29* | i
